Assay outcomes (PubChem)
Sampled rows, rich in hits. Any-hit rate of the full collection: about 2.2%.
VIM-2 inhibitor: blocks Pseudomonas aeruginosa VIM-2 metallo-beta-lactamase; 0.89% of 290,000 active; inhibition, % at 5.6 µM; purified VIM-2, nitrocefin hydrolysis, epi-absorbance fluorescence;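 active = inhibition above the mean of all tested compounds plus 3 SD, cutoff set per screening run, cut at about 7.5% in these data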;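 note: red hydrolysis product quenches plate fluorescence so inhibitors raise well fluorescence; 0% = enzyme with DMSO and 100% = DMSO without enzyme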
PABP1 MLLE inh: blocks PAM2 peptide binding to the PABP1 MLLE domain; P11940; GST-MLLE / FITC-PAM2 fluorescence polarization; inhibition, % at 20 µM; 0.36% of 360,000 active; in the data active = inhibition above about 35%, passing the limit was not always enough;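 note: plate controls were DMSO wells with GST-MLLE for no effect and wells lacking GST-MLLE protein for full effect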
PABP polyA inh: blocks human PABP binding to poly(A) RNA; P11940; fluorescence polarization; calls only at 35 µM; 1% of 290,000 active; AID 2014;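 note: calls also rest on retests at 20 µM and on dose response follow-up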
IMP-1 inh: inhibitors of Pseudomonas aeruginosa IMP-1 metallo-beta-lactamase; purified IMP-1, nitrocefin hydrolysis, epi-absorbance fluorescence; inhibition, % at 5.6 µM; 0.45% of 290,000 active;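 active = inhibition above the mean plus 3 SD of all compounds in the same screening run, cut at about 4.5% in these data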;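 note: 0% = IMP-1 with DMSO and 100% = DMSO wells lacking enzyme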
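Test system: recombinant IMP-1 enzyme, purified / Medium: HEPES buffer pH 7.1 with ZnSO4 and Brij 35 / Doses: single dose, 5.6 µM / Times: 25 °C, 15 min preincubation, 25 min reaction / Detection: Epi-absorbance via hydrolysed-nitrocefin quenching of white-plate fluorescence, 480/530 nm, EDTA stop / Evaluation: percent inhibition from optical density relative to buffer-blank wells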
eIF4H FP inh: inhibitors of RNA binding by human eIF4H; eIF4H fluorescence polarization binding assay; inhibition, % at 35 µM; 0.94% of 290,000 active; AID 2012;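 note: calls also rest on retests at 20 µM and on dose response follow-up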
VIM-2 confirm: VIM-2 inhibition, confirmation assay. shares compounds with IMP-1 inh. inhibition, % at 5.6 µM. purified VIM-2 enzyme, nitrocefin absorbance. 73% of 200 active; in the data active = inhibition above about 8%;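 note: 0% = enzyme with vehicle and 100% = no enzyme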
TEM-1 inh 2: blocks E. coli TEM-1 beta-lactamase, VIM-2 IMP-1 counter-screen | shares compounds with IMP-1 inh | nitrocefin absorbance inhibition | inhibition, % at 5.6 µM | 50% of 200 active; in the data active = inhibition above about 0.66%
Target sequence (P62593 whole entry, looked up): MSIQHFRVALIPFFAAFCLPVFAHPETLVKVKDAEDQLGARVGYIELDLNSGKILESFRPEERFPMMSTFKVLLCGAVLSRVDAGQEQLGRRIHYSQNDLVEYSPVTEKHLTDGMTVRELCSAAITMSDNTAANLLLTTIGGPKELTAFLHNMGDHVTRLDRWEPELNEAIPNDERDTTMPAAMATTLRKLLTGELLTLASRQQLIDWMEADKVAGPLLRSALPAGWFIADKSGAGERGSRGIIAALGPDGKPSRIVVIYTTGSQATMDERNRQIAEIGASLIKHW
IMP-1 confirm: confirmation of P. aeruginosa IMP-1 metallo-beta-lactamase inhibitors; shares compounds with IMP-1 inh; purified IMP-1 enzyme, absorbance substrate hydrolysis; inhibition, % at 5.6 µM; 60% of 200 active; AID 2189; in the data active = inhibition above about 4.9%;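 note: 0% = enzyme with vehicle and 100% = vehicle without enzyme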
Active calls of the source: *; i = inactive; ? = inconclusive; nt = no result given; + = active, no number. Unless noted, the rule behind the calls is not given here.

SMILES	VIM-2 inhibitor	PABP1 MLLE inh	PABP polyA inh	IMP-1 inh	eIF4H FP inh	VIM-2 confirm	TEM-1 inh 2	IMP-1 confirm
CC(C)n1nccc1NS(=O)(=O)c1ccccc1	nt	4.5	nt	nt	nt	nt	nt	nt
O=c1cc(O)n(-c2ccc(Cl)cc2)c(=S)[nH]1	-3.3	0.4	i	-3.3	-1.6	nt	nt	nt
O=S(=O)(O)c1cc(O)c2ccc(Nc3ccccc3)cc2c1	nt	12.8	nt	nt	nt	nt	nt	nt
COc1ccc(/C=C2\CCCc3c2nc2ccccc2c3C(=O)O)cc1OC	16.4*	nt	?	17.4*	?	22.8*	39.2*	19.2*
Cc1ccccc1NC(=O)Cc1nc(COC(=O)C(NC(=O)c2ccccc2C)C(C)C)cs1 (stereo not drawn)	nt	-2.2	nt	nt	nt	nt	nt	nt
CC(C)(C)c1cc(-c2n[nH]c(=S)n2-c2ccc(Cl)cc2)n[nH]1	2.9	-8.4	i	-4.1	-0.8	nt	nt	nt
c1ccc(Nc2ccccc2Nc2ccccn2)nc1	32.2*	22.8	i	50.1*	?	2.6	1.1*	0.8
Cn1c(=O)c(NCCc2ccccc2)c2c3c(cccc31)C(=O)c1ccccc1-2	36.6*	i	+	36.3*	127.5*	28.4*	63.9*	23.7*
CC(C)n1cc(/C=C/c2cc[n+](C)cc2)c2ccccc21	17.6*	43.0	?	12.1*	?	13.8*	6.7*	8.4*
CCOc1ccc(/C=C2\CCCc3c2nc2ccccc2c3C(=O)O)cc1OC	37.7*	i	?	29.0*	?	37.1*	56.1*	27.5*
CCOc1cc(-n2cnnn2)c(OCC)cc1NC(=O)c1cc2ccc(N(CC)CC)cc2oc1=O	-0.2	nt	nt	-0.7	nt	nt	nt	nt
COc1ccc(C(=O)Nc2ccc(/C(C)=N/NC(=O)c3ccncc3)cc2)cc1	13.6*	-40.0	i	32.4*	-3.9	12.3*	-4.7	18.9*
O=C(O)Cn1cc(C(=S)N2CCCCC2)c2ccccc21	9.2*	39.1	i	5.0*	2.1	-2.9	-5.6	-3.7
CCOc1ccc(NC(=O)c2c(NC(=O)CN3CCN(C)CC3)sc3c2CCC3)cc1	9.6*	-14.5	i	4.7*	-9.0	16.4*	-2.8	2.3
Cn1c(=O)c(NCCO)c2c3c(cccc31)C(=O)c1ccccc1-2	90.2*	i	?	95.7*	?	108.1*	157.9*	95.2*
CC1=CC2=NC(=O)/C(=C/c3coc4ccc(Cl)cc4c3=O)C(=N)N2O1	12.7*	190.3	?	9.4*	?	7.8*	-1.9	2.4
CCCCNc1c2c3c(cccc3n(C)c1=O)C(=O)c1ccccc1-2	22.6*	i	i	28.2*	?	34.1*	52.5*	27.6*
COc1cc2c3c(cccc3c1)C(=O)N(CCN1CCCC1)C2=O	nt	-10.6	nt	nt	nt	nt	nt	nt
COc1ccc(/C=C2\CCc3c2nc2ccccc2c3C(=O)O)cc1OC	-0.8	112.5	?	1.9	?	nt	nt	nt
Brc1cccc(C2Nc3cccc4cccc(c34)N2)c1	-2.0	14.1	i	-5.2	46.3	nt	nt	nt
Cc1sc2c(=O)n3c(nc2c1C(=O)NC1CCCCC1)CCCCC3	-1.0	-7.0	i	-0.6	7.3	nt	nt	nt
CC(C)(C)Nc1nc(Cl)nc(N(C#N)CN2C(=O)c3ccccc3S2(=O)=O)n1	11.6*	-31.3	i	10.7*	-15.2	1.1	-3.3	-1.9
CCOc1ccc(Nc2nc(NCCN3CCOCC3)nc(OC)n2)cc1	41.7*	1.3	i	37.5*	3.0	-0.1	-3.9	-1.4
Cc1occc1C(=O)NNC(=O)CN1C(=O)NC(C)(c2ccccc2)C1=O (stereo not drawn)	nt	6.3	nt	nt	nt	nt	nt	nt
Nc1cccc(C2=Nc3cccc4cccc(c34)N2)c1	-3.4	2.5	i	-4.8	13.3	nt	nt	nt
CCNc1c2c3c(cccc3n(C)c1=O)C(=O)c1ccccc1-2	22.4*	nt	?	22.9*	?	60.0*	69.1*	41.0*
Cc1cc(C(=O)CN2C(=O)NC3(CCCCC3)C2=O)c(C)n1-c1ccc2c(c1)OCO2	-0.4	-11.6	i	-0.9	2.0	nt	nt	nt
